This is an account of results in PubChem BioAssay AID504531 (The Scripps Research Institute Molecular Screening Center, 2011).

Each structure is given as a SMILES string.

The target of assay [1] is Platelet-activating factor acetylhydrolase 2, cytoplasmic (Mus musculus) (UniProt Q8VDG7). Put plainly: pPAFAH anti-target inhibition in intact cells, late-stage follow-up, selectivity assay for PAFAH2 inhibitor project, fluorescence, gel-based ABPP, murine mast cells, in situ (AID 504531). Particulars: gel-based ABPP FP-Rh, PAFAH2, at 0.01 µM, stronger effect = higher value. The method in brief:
(§1)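 Test system: Murine mast cells treated in situ, then soluble lysate fraction | Dosing: One dose, 10 nM | Schedule: Cells 4 h 37 °C, probe 30 min 25 °C | Measured by: SDS-PAGE with in-gel fluorescence scanning, band integrated optical density | Benchmarks: High control DMSO-only treated cells, low control blank-gel background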

Assay [2] deals with Platelet-activating factor acetylhydrolase (Mus musculus) (UniProt Q60963). Described as above. To be noted: gel-based ABPP FP-Rh, pPAFAH, at 0.01 µM, stronger effect = higher value. A digest of the protocol: as §1
Sequence of Platelet-activating factor acetylhydrolase (Mus musculus) (Q60963 whole entry, looked up): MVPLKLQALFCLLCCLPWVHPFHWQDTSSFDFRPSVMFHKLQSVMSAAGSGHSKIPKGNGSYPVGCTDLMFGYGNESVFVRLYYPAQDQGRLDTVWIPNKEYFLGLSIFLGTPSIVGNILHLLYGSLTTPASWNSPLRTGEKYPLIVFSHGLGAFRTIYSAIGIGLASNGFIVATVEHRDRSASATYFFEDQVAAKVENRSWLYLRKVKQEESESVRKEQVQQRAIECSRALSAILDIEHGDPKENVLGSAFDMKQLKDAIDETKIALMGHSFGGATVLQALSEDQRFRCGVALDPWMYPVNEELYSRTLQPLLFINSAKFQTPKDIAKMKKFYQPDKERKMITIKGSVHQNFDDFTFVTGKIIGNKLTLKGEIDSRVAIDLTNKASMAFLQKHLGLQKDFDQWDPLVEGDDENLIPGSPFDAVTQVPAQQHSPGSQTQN

Sequence of Platelet-activating factor acetylhydrolase 2, cytoplasmic (Mus musculus) (Q8VDG7 whole entry, looked up): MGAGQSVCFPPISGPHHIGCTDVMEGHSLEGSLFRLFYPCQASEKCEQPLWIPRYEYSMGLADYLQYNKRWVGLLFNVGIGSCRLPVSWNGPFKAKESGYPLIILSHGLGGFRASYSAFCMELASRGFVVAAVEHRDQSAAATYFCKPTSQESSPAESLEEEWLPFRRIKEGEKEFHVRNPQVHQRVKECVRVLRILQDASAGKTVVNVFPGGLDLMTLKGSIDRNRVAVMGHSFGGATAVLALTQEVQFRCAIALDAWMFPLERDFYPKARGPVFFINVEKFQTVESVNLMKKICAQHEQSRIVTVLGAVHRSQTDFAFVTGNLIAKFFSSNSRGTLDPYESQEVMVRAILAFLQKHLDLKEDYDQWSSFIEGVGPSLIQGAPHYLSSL

A word on the inhibition: it is the change of the read-out against control, counted positive when it falls. As for `O=C(N1CCCC1)n1ncc(-c2ccc(-c3ccccc3)cc2)n1`, the inhibition in assay [1] came out at 100%; in assay [2], 0%.
